Measurements published in ChEMBL document CHEMBL1137414, “3'-Substituted 7-halogenoindirubins, a new class of cell death inducing agents” (J Med Chem, 2006).

Experiments:
[1] = molecular target: Cyclin-dependent kinase 5/CDK5 activator 1 (Homo sapiens, UniProt Q00535+Q15078); assay: (§1) Inhibition of mammalian CDK5/p25; type: protein-complex assay
How it was run: (§2)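 Recombinant CDK5 and p25, each expressed in E. coli as GST fusions and affinity-purified on glutathione agarose, mixed in equal amounts. Phosphate incorporation onto P81 paper read by scintillation counting, blank subtracted. Activity taken as % of uninhibited. IC50 from dose-response curves.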

SH-SY5Y [2] = assay: Survival of human SH-SY5Y cells at 25 uM by MTS reduction assay; type: functional, cell-based; details: for viability at 25 µM: Homo sapiens, SH-SY5Y, read-out: Survival
How it was run: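 Viability was read by MTS reduction and expressed as percent of untreated cells, as the average ± SE of three independent measurements, representative of two independent experiments.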

SH-SY5Y [3] = assay: Survival of human SH-SY5Y cells after 24 hrs by MTS reduction assay; type: functional, cell-based
SH-SY5Y [4] = assay: Survival of human SH-SY5Y cells after 48 hrs by MTS reduction assay; type: functional, cell-based
SH-SY5Y [5] = assay: Death of human SH-SY5Y cells at 25 uM after 48 hrs by LDH release assay; type: functional
How it was run: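 SH-SY5Y human neuroblastoma cells were grown in DMEM with 2 mM L-glutamine, antibiotics and 10% FCS at 37 °C under 5% CO2. […] Lactate dehydrogenase release was measured 48 h after addition and expressed as percent cell death.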

HT-29 = assay: Survival of human HT29 cells after 48 hrs by MTS reduction assay; type: functional, cell-based
HCT-116 = assay: Survival of human HCT116 cells after 48 hrs by MTS reduction assay; type: functional, cell-based
How it was run: (§3)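 Viability read by MTS reduction. IC50 taken from dose-response curves, triplicate measurements. HCT116 grown in McCoy's 5A with 10% FCS. MDA-MB-231 grown in DMEM with 10% FCS and seeded at 7500 cells/well.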

MDA-MB-231 = assay: Survival of human MDA-MB-231 cells after 48 hrs by MTS reduction assay; type: functional, cell-based; how it was run: as §3
A549 = assay: Survival of human A549 cells after 48 hrs by MTS reduction assay; type: functional, cell-based
PC-3 = assay: Survival of human PC3 cells after 48 hrs by MTS reduction assay; type: functional, cell-based
BP8 = assay: Survival of […] AhR -/- BP8 cells after 48 hrs by MTS reduction assay; type: functional, cell-based
Huh-7 = assay: Survival of human Huh7 cells after 48 hrs by MTS reduction assay; type: functional, cell-based
HEK293 = assay: Survival of human HEK293 cells after 48 hrs by MTS reduction assay; type: functional, cell-based
SH-SY5Y [6] = assay: Death of human SH-SY5Y cells in absence of 20 uM Q-VD-OPh by MTS reduction assay; type: functional, cell-based
SH-SY5Y [7] = assay: Death of human SH-SY5Y cells in presence of 20 uM Q-VD-OPh by MTS reduction assay; type: functional, cell-based
F1 (hepatoma cell line) = assay: Survival of mouse F1 cells after 48 hrs by MTS reduction assay; details: F1
[8] = Inhibition of starfish CDK1/cyclin B in presence of 15 uM ATP; set-up: species or system Marthasterias glacialis
[9] = molecular target: Cyclin-dependent kinase 5/CDK5 activator 1 (Homo sapiens, UniProt Q00535); assay: as §1; type: protein-complex assay; how it was run: as §2
[10] = molecular target: Glycogen synthase kinase-3 (Homo sapiens, UniProt P49840+P49841); assay: Inhibition of porcine brain GSK3alpha/beta; details: Sus scrofa
[11] = Survival of mouse F1 cells after 48 hrs by MTS reduction assay; details: Mus musculus, F1, 48 h
[12] = Homo sapiens, SH-SY5Y, read-out: IC50

Cyclin-dependent kinase 5/CDK5 activator 1 (Homo sapiens, UniProt Q00535), sequence (Q00535 whole entry): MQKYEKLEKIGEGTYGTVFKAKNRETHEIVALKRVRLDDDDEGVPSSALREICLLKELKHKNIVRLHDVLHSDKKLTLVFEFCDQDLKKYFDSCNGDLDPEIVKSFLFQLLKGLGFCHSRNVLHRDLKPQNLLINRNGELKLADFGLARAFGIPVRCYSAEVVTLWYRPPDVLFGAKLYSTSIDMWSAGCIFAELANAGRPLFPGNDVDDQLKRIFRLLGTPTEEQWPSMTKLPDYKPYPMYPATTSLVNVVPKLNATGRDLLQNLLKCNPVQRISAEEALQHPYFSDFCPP
Cyclin-dependent kinase 5/CDK5 activator 1 (Homo sapiens, UniProt Q00535), sequence (Q15078 whole entry, further chain): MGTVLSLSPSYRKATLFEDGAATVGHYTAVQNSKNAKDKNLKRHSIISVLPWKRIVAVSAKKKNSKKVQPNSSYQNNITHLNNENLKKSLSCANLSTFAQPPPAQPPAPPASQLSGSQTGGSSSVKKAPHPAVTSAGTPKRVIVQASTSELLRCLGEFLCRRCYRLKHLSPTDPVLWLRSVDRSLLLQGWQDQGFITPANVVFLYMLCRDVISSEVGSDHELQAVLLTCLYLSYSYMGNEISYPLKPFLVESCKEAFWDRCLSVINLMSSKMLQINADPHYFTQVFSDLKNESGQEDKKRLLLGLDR
Cyclin-dependent kinase 5/CDK5 activator 1 (Homo sapiens, UniProt Q00535+Q15078), sequence (Q00535 whole entry, the tested form may be a part): as the sequence (Q00535 whole entry) above
Cyclin-dependent kinase 5/CDK5 activator 1 (Homo sapiens, UniProt Q00535+Q15078), sequence (Q15078 whole entry, the tested form may be a part): as the sequence (Q15078 whole entry, further chain) above
Glycogen synthase kinase-3, sequence (P49840 whole entry, looked up): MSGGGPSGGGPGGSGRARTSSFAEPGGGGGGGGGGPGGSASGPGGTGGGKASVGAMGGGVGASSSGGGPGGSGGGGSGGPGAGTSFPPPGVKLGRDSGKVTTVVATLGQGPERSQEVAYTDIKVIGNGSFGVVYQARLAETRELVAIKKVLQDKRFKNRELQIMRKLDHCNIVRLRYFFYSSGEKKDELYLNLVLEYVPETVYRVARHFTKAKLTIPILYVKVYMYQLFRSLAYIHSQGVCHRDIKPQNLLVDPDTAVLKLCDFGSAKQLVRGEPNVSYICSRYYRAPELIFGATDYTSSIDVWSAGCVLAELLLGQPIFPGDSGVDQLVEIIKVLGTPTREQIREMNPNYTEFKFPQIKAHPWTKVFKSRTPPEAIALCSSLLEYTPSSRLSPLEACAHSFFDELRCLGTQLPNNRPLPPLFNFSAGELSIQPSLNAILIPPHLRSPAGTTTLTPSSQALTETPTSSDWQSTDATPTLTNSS
Glycogen synthase kinase-3, sequence (P49841 whole entry, looked up): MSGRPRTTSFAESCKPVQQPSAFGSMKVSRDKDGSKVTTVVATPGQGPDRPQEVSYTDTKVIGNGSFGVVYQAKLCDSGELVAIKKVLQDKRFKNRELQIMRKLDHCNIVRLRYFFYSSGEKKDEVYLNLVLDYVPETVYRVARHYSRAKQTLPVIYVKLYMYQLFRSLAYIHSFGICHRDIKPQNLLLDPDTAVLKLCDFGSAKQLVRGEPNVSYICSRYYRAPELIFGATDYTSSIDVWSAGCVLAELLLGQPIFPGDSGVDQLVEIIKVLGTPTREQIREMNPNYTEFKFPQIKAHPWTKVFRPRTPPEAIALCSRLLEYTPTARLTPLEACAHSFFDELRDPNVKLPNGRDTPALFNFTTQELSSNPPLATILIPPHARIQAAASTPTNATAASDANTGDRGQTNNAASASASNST

Structure (SMILES)	Survival (SH-SY5Y [2])	Activity (SH-SY5Y [5])	IC50 (HT-29; ht-29)	IC50 (HCT-116; hct-116)	IC50 (MDA-MB-231; mda-mb-231)	IC50 (A549; a549)	IC50 (BP8; bp8)	IC50 (Huh-7; huh-7)	IC50 (HEK293; hek293)	IC50 [8]	IC50 [9]	IC50 (SH-SY5Y [3]; Homo sapiens, SH-SY5Y, 24 h)	IC50 (SH-SY5Y [4]; Homo sapiens, SH-SY5Y, 48 h)	IC50 (SH-SY5Y [6]; [12])	IC50 (SH-SY5Y [7]; Homo sapiens, SH-SY5Y)	IC50 (MDA-MB-231; Homo sapiens, MDA-MB-231, 48 h)	IC50 (A549; Homo sapiens, A549, 48 h)	IC50 (PC-3; Homo sapiens, PC-3, 48 h)	IC50 (BP8; Mus musculus, BP8, 48 h)	IC50 [11]	also measured
Oc1[nH]c2c(Br)cccc2c1C1=Nc2ccccc2/C1=N\OCCN1CCNCC1	3%	94%	6.3 µM	5.4 µM	5.3 µM	5.9 µM	5.6 µM	5.3 µM	5 µM	–	–	–	–	–	–	–	–	–	–	–	IC50 [1]: > 10 µM; IC50 (SH-SY5Y [3]; sh-sy5y): 10.5 µM; IC50 (SH-SY5Y [4]; sh-sy5y): 6.2 µM; IC50 (PC-3; pc-3): 6.1 µM; IC50 (SH-SY5Y [6]): 10 µM; IC50 (SH-SY5Y [7]; sh-sy5y): 10.3 µM; IC50 (F1 (hepatoma cell line)): 1.7 µM
O=Nc1c(-c2c(O)[nH]c3c(Cl)cccc23)[nH]c2ccccc12	–	92%	–	–	–	–	–	–	–	3.7 µM	6 µM	14 µM	12 µM	10 µM	11 µM	–	–	–	–	–	IC50 [10]: 21 µM; viability at 25 µM (SH-SY5Y [2]): 7%
Cn1c(O)c(C2=Nc3ccccc3/C2=N\OCCN2CCCC2)c2cccc(Br)c21	15%	78%	19.8 µM	13.6 µM	26.8 µM	21 µM	18.8 µM	18.8 µM	21.4 µM	–	–	–	–	–	–	–	–	–	–	–	IC50 [1]: > 10 µM; IC50 (SH-SY5Y [3]; sh-sy5y): 7.8 µM; IC50 (SH-SY5Y [4]; sh-sy5y): 5 µM; IC50 (PC-3; pc-3): 21.6 µM; IC50 (SH-SY5Y [6]; sh-sy5y, read-out: IC50): 6.1 µM; IC50 (SH-SY5Y [7]; sh-sy5y): > 25 µM; IC50 (F1 (hepatoma cell line)): 5.6 µM
CN(C)CCO/N=C1/C(c2c(O)n(C)c3c(Br)cccc23)=Nc2ccccc21.Cl	4%	80%	–	–	–	–	–	–	–	> 10 µM	> 10 µM	21 µM	9 µM	–	–	17.8 µM	20.8 µM	25 µM	19 µM	5.4 µM	IC50 (HCT-116; Homo sapiens, HCT-116, 48 h): 15.7 µM; IC50 (Huh-7; Homo sapiens, Huh-7, 48 h): 18 µM; IC50 (HEK293; Homo sapiens, HEK293, 48 h): 18.8 µM; IC50 (SH-SY5Y [6]; sh-sy5y, read-out: IC50): 11 µM
O=Nc1c(-c2c(O)[nH]c3c(Br)cccc23)[nH]c2ccccc12	–	94%	–	–	–	–	–	–	–	–	–	8 µM	7.1 µM	7 µM	7 µM	10.5 µM	21.8 µM	19.8 µM	19.4 µM	8 µM	viability at 25 µM (SH-SY5Y [2]): 4%; IC50 (HT-29; Homo sapiens, HT-29, 48 h): 21.2 µM; IC50 (HCT-116; Homo sapiens, HCT-116, 48 h): 6.2 µM; IC50 (Huh-7; Homo sapiens, Huh-7, 48 h): 9 µM; IC50 (HEK293; Homo sapiens, HEK293, 48 h): 12.3 µM
CN(C)CCO/N=C1/C(c2c(O)[nH]c3c(Br)cccc23)=Nc2ccccc21.Cl	5%	84%	2.4 µM	2 µM	–	5.8 µM	–	–	3 µM	> 10 µM	> 10 µM	2.1 µM	1 µM	1.1 µM	> 25 µM	18.8 µM	–	15 µM	> 30 µM	–	IC50 (Huh-7; Homo sapiens, Huh-7, 48 h): 11.2 µM; IC50 (F1 (hepatoma cell line)): 1.7 µM
Cl.Oc1[nH]c2c(Br)cccc2c1C1=Nc2ccccc2/C1=N\OCCN1CCCC1	–	80%	–	–	–	–	–	–	–	> 100 µM	> 10 µM	3.1 µM	2 µM	–	–	> 30 µM	16 µM	30 µM	> 30 µM	3.1 µM	viability at 25 µM (SH-SY5Y [2]): 12%; IC50 (HCT-116; Homo sapiens, HCT-116, 48 h): 3.8 µM; IC50 (Huh-7; Homo sapiens, Huh-7, 48 h): 13.6 µM; IC50 (HEK293; Homo sapiens, HEK293, 48 h): > 30 µM; IC50 (SH-SY5Y [6]; sh-sy5y, read-out: IC50): 2.8 µM
CN(C)CCO/N=C1/C(c2c(O)[nH]c3c(Br)cccc23)=Nc2ccccc21	1%	86%	21.8 µM	6.5 µM	26.4 µM	21.8 µM	19.5 µM	19.6 µM	14.4 µM	–	–	–	–	–	–	–	–	–	–	–	IC50 [1]: > 10 µM; IC50 (SH-SY5Y [3]; sh-sy5y): 4.1 µM; IC50 (SH-SY5Y [4]; sh-sy5y): 2 µM; IC50 (PC-3; pc-3): 27.2 µM; IC50 (SH-SY5Y [6]; sh-sy5y, read-out: IC50): 1.5 µM; IC50 (F1 (hepatoma cell line)): 5.5 µM
Cl.Cl.Oc1[nH]c2c(Br)cccc2c1C1=Nc2ccccc2/C1=N\OCCN1CCNCC1	–	100%	1.9 µM	–	–	–	–	2 µM	1.9 µM	> 10 µM	> 10 µM	6 µM	6 µM	6.2 µM	6.8 µM	5.1 µM	6 µM	6 µM	5.4 µM	1.4 µM	viability at 25 µM (SH-SY5Y [2]): 3%; IC50 (HCT-116; Homo sapiens, HCT-116, 48 h): 5.1 µM
Cl.Cn1c(O)c(C2=Nc3ccccc3/C2=N\OCCN2CCCC2)c2cccc(Br)c21	1%	94%	5.4 µM	5.1 µM	12 µM	–	7.5 µM	5.6 µM	8 µM	> 10 µM	> 10 µM	7.3 µM	4 µM	5 µM	13 µM	–	14.6 µM	19 µM	–	2.9 µM	–
